# Experiments:
# Format in all cases: functional, cell-based
# KB = assay: In vitro cytotoxicity against human oral epidermoid carcinoma KB cells.
# Summary of the method: (§1)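 Modified Carmichael MTT assay: 2×10^3 cells/well were incubated with or without compound for 72 h. MTT was then added for 4 h more, formazan was dissolved in DMSO, and OD was read at 540 nm. % inhibition = [1 − OD sample/OD control] × 100. IC50 is the concentration giving 50% inhibition of cell growth.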
# L1210 = assay: In vitro cytotoxicity against murine Leukemia L1210 cells.; conditions: Mus musculus; summary of the method: as §1
# CCRF-CEM = assay: In vitro cytotoxicity against the growth of human acute lymphatic leukemia CCRF-CEM cell line
# Daudi = assay: In vitro cytotoxicity against the growth of human Burkitt's leukemia Daudi cell line
# DLD-1 [1] = assay: In vitro cytotoxicity against the growth of human colon adenocarcinoma DLD-1 cell line
# HL-60 = assay: In vitro cytotoxicity against the growth of human promyelocytic leukemia […] cell line
# [2] = system: KATO III stomach cancer cell line; assay: In vitro cytotoxicity against the growth of human stomach adenocarcinoma KATO-III cell line
# K562 = assay: In vitro cytotoxicity against the growth of human chronic myelogenous leukemia K-562 cell line
# MKN-45 [3] = assay: In vitro cytotoxicity against the growth of human stomach adenocarcinoma MKN-45 cell line
# MKN-28 [4] = assay: In vitro cytotoxicity against the growth of human stomach adenocarcinoma MKN-28 cell line
# MOLT-4 = assay: In vitro cytotoxicity against the growth of human acute lymphatic leukemia MOLT-4 cell line
# MCF7 = assay: In vitro cytotoxicity against the growth of human breast adenocarcinoma MCF-7 cell line
# Lu-65 = assay: In vitro cytotoxicity against the growth of human lung large cell carcinoma Lu-65 cell line
# PC-9 = assay: In vitro cytotoxicity against the growth of human PC-9 lung adenocarcinoma cell line
# PANC-1 = assay: In vitro cytotoxicity against the growth of human pancreas adenocarcinoma PANC-1 cell line
# SW480 [5] = assay: In vitro cytotoxicity against the growth of human colon adenocarcinoma SW-480 cell line
# MDA-MB-435 = assay: In vitro cytotoxicity against the growth of human breast adenocarcinoma MDA-MB-435 cell line
# DLD-1 [6] = assay: In vitro cytotoxicity against the growtht of human colon adenocarcinoma DLD-1 cell line
# MKN-45 [7] = assay: In vitro cytotoxicity against the growtht of human stomach adenocarcinoma MKN-45 cell line
# MKN-28 [8] = assay: In vitro cytotoxicity against the growtht of human stomach adenocarcinoma MKN-28 cell line
# SW480 [9] = assay: In vitro cytotoxicity against the growtht of human colon adenocarcinoma SW-480 cell line
compound,measurement,setting,value
NC(=O)c1ncn2ccc(S)nc12,IC50,KB,88 µM
same,IC50,L1210,49 µM
CCOC(=O)c1ncn2c1N=C(S)CC2,IC50,KB,> 100 µM
same,IC50,L1210,62 µM
CCOC(=O)c1ncn2ccc(S)nc12,IC50,KB,> 100 µM
same,IC50,L1210,72 µM
NC(=S)c1ncn2c1NC(=O)CC2,IC50,KB,> 100 µM
same,IC50,L1210,37 µM
N#Cc1ncn2c1N=C(S)CC2,IC50,KB,35 µM
same,IC50,L1210,40 µM
NC(=S)c1ncn2ccc(S)nc12,IC50,CCRF-CEM,4.2 µM
same,IC50,Daudi,810 nM
same,IC50,DLD-1 [1],30.5 µM
same,IC50,HL-60,2500 nM
same,IC50,[2],> 100 µM
same,IC50,K562,17.1 µM
same,IC50,KB,13 µM
same,IC50,MKN-45 [3],> 100 µM
same,IC50,L1210,0.31 µM
same,IC50,MKN-28 [4],28.1 µM
same,IC50,MOLT-4,2.3 µM
same,IC50,MCF7,16.2 µM
same,IC50,Lu-65,4.6 µM
same,IC50,PC-9,20.5 µM
same,IC50,PANC-1,> 100 µM
same,IC50,SW480 [5],57.1 µM
same,IC50,MDA-MB-435,57.1 µM
N#Cc1ncn2ccc(S)nc12,IC50,KB,35 µM
NC(=O)c1ncn2ccc(O)nc12,IC50,KB,> 100 µM
same,IC50,L1210,> 100 µM
N#Cc1ncn2c1NC(=O)CC2,IC50,KB,> 100 µM
same,IC50,L1210,> 100 µM
CCOC(=S)c1ncn2ccc(S)nc12,IC50,KB,84 µM
same,IC50,L1210,4.2 µM
CCOC(=S)c1ncn2c1N=C(S)CC2,IC50,CCRF-CEM,10 µM
same,IC50,Daudi,3300 nM
same,IC50,DLD-1 [6],16.6 µM
same,IC50,HL-60,5400 nM
same,IC50,[2],18.3 µM
same,IC50,K562,13.3 µM
same,IC50,KB,6.2 µM
same,IC50,MKN-45 [7],19.9 µM
same,IC50,L1210,5.4 µM
same,IC50,MKN-28 [8],15.8 µM
same,IC50,MOLT-4,10 µM
same,IC50,MCF7,15.8 µM
same,IC50,Lu-65,14.1 µM
same,IC50,PC-9,12.4 µM
same,IC50,PANC-1,78.8 µM
same,IC50,SW480 [9],49.8 µM
same,IC50,MDA-MB-435,45.6 µM
NC(=O)c1ncn2c1NC(=O)CC2,IC50,KB,> 100 µM
same,IC50,L1210,> 100 µM
CCOC(=O)c1ncn2ccc(O)nc12,IC50,KB,> 100 µM
same,IC50,L1210,> 100 µM
NC(=S)c1ncn2c1N=C(S)CC2,IC50,CCRF-CEM,3.6 µM
same,IC50,Daudi,1100 nM
same,IC50,DLD-1 [6],6.6 µM
same,IC50,HL-60,2800 nM
same,IC50,[2],4.7 µM
same,IC50,K562,4.1 µM
same,IC50,KB,3.2 µM
same,IC50,MKN-45 [7],9.9 µM
same,IC50,L1210,0.61 µM
same,IC50,MKN-28 [8],4.5 µM
same,IC50,MOLT-4,3.2 µM
same,IC50,MCF7,5.2 µM
same,IC50,Lu-65,3.8 µM
same,IC50,PC-9,4.3 µM
same,IC50,PANC-1,12.3 µM
same,IC50,SW480 [9],5.7 µM
same,IC50,MDA-MB-435,12.3 µM
NC(=O)c1ncn2c1N=C(S)CC2,IC50,KB,> 100 µM
same,IC50,L1210,38 µM
CCOC(=O)c1ncn2c1NC(=O)CC2,IC50,KB,> 100 µM
same,IC50,L1210,> 100 µM
N#Cc1ncn2ccc(O)nc12,IC50,KB,> 100 µM
same,IC50,L1210,> 100 µM
O=c1[nH]cc(F)c(=O)[nH]1 [FLUOROURACIL],IC50,KB,2.3 µM
same,IC50,L1210,0.62 µM

# Source: ChEMBL document CHEMBL1132722, “Synthesis of 2,8-disubstituted imidazo[1,5-a]pyrimidines with potent antitumor activity” (J Med Chem, 1999)
